From article PMC11638133 (Journal of Veterinary Internal Medicine, 2024)

Tests used:
[1] = test system: renin‐angiotensin‐aldosterone system (RAAS); conditions: cited from earlier work
[2] = Plasma pharmacokinetics of active drug metabolites after oral CARDALIS®; type: in vivo, beagle dogs; conditions: linear mixed model, AUC over the first 24 hours, natural logarithmic scale
Outline: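 Healthy purpose-bred beagles, 6 per group, were fed a low-sodium diet for 5 days, then given an oral ACE-inhibitor/mineralocorticoid-antagonist combination for 14 days at 0.25+2 mg/kg q24h, 0.25+2 mg/kg q12h or 0.5+4 mg/kg q12h. Serial Day-13 plasma was stored at −80°C, and three active metabolites were measured by LC-MS/MS. […] Dose–AUC used a linear mixed model (dog random effect, ln scale).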

[3] = test system: renin‐angiotensin‐aldosterone system (RAAS); conditions: 2 mg/kg PO q24h vs 4 mg/kg PO q24h, monotherapy; cited from earlier work
[4] = highest dose 4 times higher than lowest dose of benazepril

Structure (SMILES): CCOC(=O)[C@H](CCc1ccccc1)N[C@H]1CCc2ccccc2N(CC(=O)O)C1=O [benazepril]
- difference in mean ACE‐S between the highest and lowest doses [1, 4]: −59%
- difference in mean Ang1‐7 between the highest and lowest doses [1, 4]: +47%
- difference in mean AngII between the highest and lowest doses [1, 4]: −38%
- lower values of AngII ([1]; highest dose studied (0.5 mg/kg) compared to the lowest dose studied (0.125 mg/kg)): 38%

Structure (SMILES): O=C(O)CN1C(=O)[C@@H](N[C@@H](CCc2ccccc2)C(=O)O)CCc2ccccc21 [Benazeprilat, benazeprilat]
- increase in AUC for a 1 mg increase in dose [2]: 1.99 ng·h/mL

Structure (SMILES): CS[C@@H]1CC2=CC(=O)CC[C@]2(C)[C@H]2CC[C@@]3(C)[C@@H](CC[C@@]34CCC(=O)O4)[C@H]12 [TMS, 7‐alpha‐thiomethylspironolactone]
- increase in AUC for a 1 mg increase in dose [2]: 1.50 units

Structure (SMILES): C[C@]12CCC(=O)C=C1C=C[C@@H]1[C@@H]2CC[C@@]2(C)[C@H]1CC[C@@]21CCC(=O)O1 [Canrenone, canrenone]
- increase in AUC for a 1 mg increase in dose [2]: 1.54 units

Structure (SMILES): CC(=O)S[C@@H]1CC2=CC(=O)CC[C@]2(C)[C@H]2CC[C@@]3(C)[C@@H](CC[C@@]34CCC(=O)O4)[C@H]12 [spironolactone]
- Dose-dependent differences in RAAS metabolites (including aldosterone) [3]: no dose‐dependent differences in RAAS metabolites (including aldosterone)
